Screening data as filed in PubChem BioAssay.
Exocytosis inh: lytic granule exocytosis inhibition; 360,000 tested, 0.66% active; inhibition, % at 10 µM; TALL-104 LAMP-1 surface exposure, flow cytometry; cells stimulated with thapsigargin and PMA; AID 651702;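 active = inhibition above about 55%, limit read from the data; inconclusive = no clear call, values can overlap the other calls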
CSN deneddyl inh: CSN deneddylation inhibition. inhibition, % at 12.5 µM. Q92905. Purified CSN, SCF-Nedd8-OG deneddylation, fluorescence polarization. 360,000 tested, 0.38% active;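 active = pattern-corrected inhibition above about 35%, with an unprinted fluorescence ratio check between 0.5 and 1.5, limit read from the data, passing the limit was not always enough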;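 note: 0% = enzyme with substrate and 100% = substrate without enzyme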
Target sequence (Q92905 whole entry, looked up, one chain of several): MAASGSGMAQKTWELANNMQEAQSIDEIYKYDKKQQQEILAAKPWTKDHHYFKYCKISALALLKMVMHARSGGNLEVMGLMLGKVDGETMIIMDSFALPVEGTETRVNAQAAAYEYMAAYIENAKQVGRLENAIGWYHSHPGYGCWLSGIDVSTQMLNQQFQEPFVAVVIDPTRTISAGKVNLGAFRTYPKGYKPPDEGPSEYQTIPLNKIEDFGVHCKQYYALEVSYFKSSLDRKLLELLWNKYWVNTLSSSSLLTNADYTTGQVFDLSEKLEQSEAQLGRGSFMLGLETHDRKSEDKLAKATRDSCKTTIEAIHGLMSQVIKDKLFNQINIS
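Test system: purified human Csn5 enzyme expressed in HEK293T cells. Amount: 0.24 nM enzyme. Reagent: SCFSkp2-Nedd8OG substrate at 10 nM final. Schedule: 90 min incubation of compound, enzyme and substrate at room temperature. Detection: fluorescence polarization. Read-out: % inhibition of substrate cleavage by Csn5.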
HNF4A DNA FP: change in binding of human HNF4 alpha to DNA; activity change, % at 10 µM; 360,000 tested, 0.3% active; HNF4a-FITC DNA binding, fluorescence polarization, 1 h; AID 1224865; P41235; in the data active = activity change above about 30%, passing the limit was not always enough
Myeloid diff 2: myeloid differentiation induction | calls only at 10 µM | ER-HoxA9 myeloid progenitors, lysozyme-GFP differentiation, flow cytometry | 360,000 tested, 1% active;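 active = normalized GFP-positive differentiation at or above the plate's own cutoff, the solvent-only control mean plus 3 SD; inconclusive = no clear call, values can overlap the other calls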;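 note: cells exposed to compound for four days before flow analysis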
CSN deneddyl val: Csn5 (human) deneddylation inhibition, single-concentration validation; Csn5 deneddylation of SCF-Nedd8OG, fluorescence polarization, 90 min; AID 720654; shares compounds with CSN deneddyl inh; 540 tested, 62% active; inhibition, % at 16.6 µM; in the data active = inhibition above about 50%;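 note: 0% = DMSO with enzyme and 100% = no enzyme wells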
MMP-2 counter: counter-screen for CSN deneddylation inhibitors: human MMP-2 inhibition; shares compounds with CSN deneddyl inh; recombinant MMP-2, FRET substrate fluorescence, 60 min; inhibition, % at 16.6 µM; 540 tested, 33% active; AID 720655;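 active = corrected plate-normalized z-score of 5 or more, or -5 or less, or inhibition of 15% or more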;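 note: plate controls were DMSO wells with enzyme for no effect and buffer wells lacking MMP-2 for full effect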
Thrombin counter: thrombin (bovine) inhibition, counter-screen for CSN hits; shares compounds with CSN deneddyl inh; bovine thrombin cleavage of Ub4-pepOG, fluorescence polarization; inhibition, % at 16.6 µM; 540 tested, 49% active;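 active = inhibition at or above a set limit, with a fluorescence interference ratio between 0.5 and a set maximum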
The depositor's hits bear a star; i = inactive; ? = inconclusive; . = no result given; + = active, no number. Most compounds without a hit are left out; they make up all but 2.2% or so of the library.

SMILES	Exocytosis inh	CSN deneddyl inh	HNF4A DNA FP	Myeloid diff 2	CSN deneddyl val	MMP-2 counter	Thrombin counter
COc1cc(N=Nc2cccc(S(N)(=O)=O)c2)c2ccccc2c1N	45.0	46.1*	25.0	+	82.2*	14.7	25.9*
CCN1C(=O)/C(=C/C=C2\N(CC)c3cc(S(=O)(=O)N(C)C)ccc3N2c2ccccc2)SC1=S	3.1	74.5*	133.2	+	63.5*	-6.2	34.2*
Cc1cc(C)nc(NN2C(=O)/C(=C/c3ccc(O)cc3)SC2=S)n1	6.3	92.4*	93.8*	i	46.5	-13.4	83.0*
COC(=O)c1c(NC(=O)COC(=O)c2ccc(NC(=O)CC#N)cc2)sc2c1CCCCC2	0.2	57.2*	-3.8	i	42.2	6.8	12.7
CCOC(=O)C1(Cc2ccccc2)CCCN(CCO)C1 (centres undefined)	53.8	3.5	4.6	i	.	.	.
CC(=O)NCCc1c[nH]c2ccc(OCc3ccccc3)cc12	-6.9	-1.0	3.0	i	.	.	.
COc1ccc([N+](=O)[O-])cc1NCc1c(F)cccc1F	2.8	-0.9	2.8	i	.	.	.
O=C(Nc1ccc(C2=NCCN2)cc1)c1ccc(C(=O)Nc2ccc(C3=NCCN3)cc2)c([N+](=O)[O-])c1	0.1	117.2*	76.0	i	-39.9	86.2*	-0.7
CCNS(=O)(=O)c1ccc(CCC(=O)NCc2ccncc2)cc1	3.7	2.7	-1.6	.	.	.	.
C[C@H](c1ccccc1)N1C[C@@H](COCc2ccccc2)Oc2cc(N3CC[C@H](N(C)C)C3)ccc2S1(=O)=O	53.4	-0.7	3.0	i	.	.	.
Cc1nc(N2CCN(C(=O)c3cnccn3)CC2)c2c3c(sc2n1)CC(C(C)(C)C)CC3 (centres undefined)	-3.8	6.0	1.7	i	.	.	.
CCOC(=O)N1CCN(S(=O)(=O)c2ccc(C(=O)Nc3nc4ccc(F)cc4s3)cc2)CC1	2.8	0.8	1.6	.	.	.	.
CN1CCN(c2ccc(CNC(=O)c3cccc4c(-c5ccc(F)c(F)c5)coc34)cc2)CC1	47.5	2.7	1.3	i	.	.	.
CCOc1ccc(C(=O)Nc2cccc(C(=O)O)c2)cc1Cl	0.2	-3.2	2.9	i	.	.	.
Cc1cccc(N2CCN(C(=S)Nc3ccc4nc(N5CCN(C)CC5)cc(C)c4c3)CC2)c1C	63.2*	35.6*	59.2*	?	96.7*	13.8	-4.8
O=C(O)CCCN1C(=O)/C(=C/c2ccc(-c3nc4ccccc4s3)o2)SC1=S	65.8*	121.9*	50.8*	.	.	1.2	-13.4
Cc1c(N2C(=O)/C(=C/c3ccc(N(C)C)cc3)N(C)C2=S)c(=O)n(-c2ccccc2)n1C	1.9	61.5*	55.4*	i	37.2	-3.7	73.5*
CS(=O)(=O)C1=NSC2=NC(=O)/C(=C\c3cccn3-c3ccc(Cl)cc3)C(=N)N21	2.1	99.9*	7.8	i	-74.6	25.8*	49.6*
N=C1/C(=C\c2ccc(-c3cccc(Cl)c3)o2)C(=O)N=C2SC=C(c3ccccc3)N12	-5.1	37.8*	18.8	i	64.5*	10.0	23.4*
O=C1NC(=NCc2ccccc2)NC1(c1ccccc1)c1ccccc1	0.8	-0.7	-1.5	i	.	.	.
C=CCOc1ccc(Br)cc1/C=C1/SC(=Nc2ccc(C(=O)O)cc2)NC1=O	3.0	35.7*	-2.5	i	97.3*	6.8	4.2
CS(=O)c1ccccc1-c1nc(-c2ccc([N+](=O)[O-])cc2)no1 (centres undefined)	0.0	3.7	3.9	i	.	.	.
NS(=O)(=O)c1ccc(-c2ccc(/C=C3\SC(=S)N(C4CCS(=O)(=O)C4)C3=O)o2)cc1 (centres undefined)	15.8	69.7*	129.7	i	87.1*	-46.1*	46.5
O=C(CCCN1C(=O)/C(=C\c2ccco2)SC1=S)Nc1ccc(O)cc1C(=O)O	1.1	48.3*	-38.5	?	65.9*	23.8*	23.4*
CN1Cc2c(N3CCOCC3)nc3sc(C#N)c(N)c3c2CC1(C)C	1.3	-0.8	2.9	i	.	.	.
SMILES	Exocytosis inh	CSN deneddyl inh	HNF4A DNA FP	Myeloid diff 2	CSN deneddyl val	MMP-2 counter	Thrombin counter
Cc1ccc(NC(=O)/C(=C\c2cccc(Br)c2)NC(=O)c2ccco2)cc1	1.0	-4.6	0.6	i	.	.	.
CC(C)CC(=NNC(=O)c1ccncc1)c1cc(Cl)ccc1O	-11.6	62.8*	97.7	.	71.4*	-51.4*	46.4*
CCOC(=O)c1sc2nc3c(SCC(=O)O)cc(C(=O)c4cc(F)ccc4O)cn3c(=O)c2c1C	0.2	75.8*	-5.0	i	22.3	33.9*	2.9
CCCCn1c(N)c(N(CC)C(=O)c2cc(CC)c(C)s2)c(=O)[nH]c1=O	12.4	-4.8	0.1	i	.	.	.
CCCn1c(SCC(=O)N2c3ccccc3Sc3ccccc32)nc2c1c(=O)n(C)c(=O)n2C	0.6	1.9	-1.3	i	.	.	.
CC1C=CC=CC=CC=CC=CC=CC=CC(OC2OC(C)C(O)C(N)C2O)CC2OC(O)(CC(O)CC(O)C(O)CCC(O)CC(O)CC(=O)OC(C)C(C)C1O)CC(O)C2C(=O)O (centres undefined)	-15.9	39.3*	-11.5	.	78.1*	-0.7	15.0*
COc1ccc(NC(=O)N(C)C[C@@H]2OCc3cn(nn3)CCCC(=O)N([C@H](C)CO)C[C@H]2C)cc1	4.6	8.3	2.0	i	.	.	.
COc1cccc(/C=N/Nc2nnc(C)n2N)c1O	-5.4	53.8*	-0.9	i	107.0*	7.8	-6.7
Cc1cccc(C(=O)Nc2nsc(N)n2)c1	1.1	-1.8	-2.8	i	.	.	.
O=C(CN1C(=O)/C(=C/c2ccco2)SC1=S)Nc1ccc(O)c(C(=O)O)c1	-1.8	56.2*	-28.4	?	56.7*	21.3*	10.9
O=C(N/N=C/c1cc(Cl)ccc1O)c1ccc(Br)cc1	6.2	44.3*	-2.3	?	31.5	39.0*	16.4*
CCOc1ccccc1Nc1ncnc2ccccc12	4.7	-2.8	-1.5	i	.	.	.
CSc1nnc(C)c(/C=C/NOCc2ccc(Cl)cc2)n1	0.2	-19.6	0.5	i	.	.	.
COc1ccc(S(=O)(=O)NCCCN2CCCC2=O)cc1OC	2.7	0.5	1.9	i	.	.	.
Cc1nnc(-c2ccccc2)c(=O)n1/N=C/c1c(O)ccc2ccccc12	52.7	50.1*	18.6	?	109.2*	-4.0	30.0*
